According to ChEMBL document CHEMBL4513216, “Probing the Open Global Health Chemical Diversity Library for Multistage-Active Starting Points for Next-Generation Antimalarials” (ACS Infect Dis, 2020):

Assay: Toxicity liver stage against HepG2, at 10uM
Assay type: cell-based
Set-up: test concentration 10 uM, cell line HepG2-A16-CD81EGFP
Conditions: human, HepG2-A16-CD81EGFP cells; read-out: INHIBITION
Summary of the method: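 Uninfected HepG2-A16-CD81EGFP cells, 3 × 10^3 per well, 1536-well, plated on prespotted compound at 10 μM final, parasite-free screening media added to match infected plates; puromycin 10 μM positive, DMSO 0.5% negative; run in parallel with 48 h PbLuc assay at 37 °C, 5% CO2; viability by CellTiter-Glo luminescence, normalized to controls.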

Structure (SMILES) | cytotoxicity at 10 µM
CCSc1ncc(CN2C[C@@H]3CC[C@H]2CN(C2CCOCC2)C3)cn1 | -6.38%
CCOc1ncccc1C(=O)Nc1c(C)cnn1CC1CC1 | 1.62%
CC(C)c1cc(NCC2(CO)CCCC2)ncn1 | 11.9%
COCCNC(=O)[C@H]1CN(Cc2scnc2C)C[C@H]2OCC[C@@H]12 | -8.94%
CN(Cc1cnn(C)c1)C(=O)CN1CCCCC1Cn1cncn1 (stereo not given) | 17.5%
CO[C@H]1CN(C(=O)OC(C)(C)C)CC1NCc1ccoc1 (stereo not given in full) | -51.8%
Cc1noc(C)c1C(=O)N(C)C(C)c1ccncc1 (stereo not given) | 0.66%
Cc1cc(-c2cnn(C)c2)ccc1OCC(N)=O | 2.74%
Cn1cc(CCCNC(=O)NC2CCN(c3ccccc3)C2=O)cn1 (stereo not given) | 6.75%
Clc1cc(N2CCC(N3CCCC3)CC2)nc2[nH]ccc12 | -0.77%
CC(C)(O)CSCCNC(=O)c1cc(F)ccc1F | -4.11%
NS(=O)(=O)Cc1ccc(CNc2cncc(-n3cccn3)n2)cc1 | 6.1%
CC(C)c1nc(C2CCCN2Cc2ccno2)no1 (stereo not given) | -6.85%
c1csc(CNc2ccccc2Cn2cncn2)c1 | 11.5%
CN1CCCC(c2cncc(-c3cccc(C(F)(F)F)c3)n2)C1 (stereo not given) | 8.92%
Cc1ccc(CNC(=O)Cc2c(C)nc3c(c2C)c(=O)[nH]n3C)cc1 | -8.6%
O=C(CCS(=O)(=O)C1CCCC1)NCCc1ccc2c(c1)OCCO2 | -1.29%
CCNC(=O)C1CCN(Cn2nc(-c3ccccc3)oc2=O)CC1 | 11.5%
CCN(C)C[C@@H]1CN(C(=O)c2cc(-c3ccc(F)cc3)n[nH]2)C[C@@H]1CO | -26.4%
O=C(NC1CCCC1)c1cc(Sc2ncccn2)ccn1 | -12.3%
CCN(CC)c1ccc(C2c3c(n[nH]c3C)N=C3COC(=O)C32)cc1 (stereo not given) | 4.33%
CC1CCc2nc(O)c(C(=O)NCc3ccccn3)cc2C1 (stereo not given) | -2.99%

Structure (SMILES) | cytotoxicity at 10 µM
COCCN1CCCC(c2ncc(C(=O)N(C)C)c(C)n2)C1 (stereo not given) | -1.21%
Cn1cc(CN2CCC3(CCN(c4cnn(C)c4)C3=O)C2)cn1 (stereo not given) | -83.4%
CCOC(=O)CCNC(=O)N1CCCC(CNC(=O)c2ccco2)C1 (stereo not given) | 14.9%
Nc1nc2c(c(NC(=O)Nc3ccc(Cl)c(Cl)c3)n1)CCCC2 | -6.92%
COc1ccccc1N1CCN(C(=O)Cn2nc(C)cc2C)CC1(C)C | 9.62%
c1cc(CN2CCCCC2c2ccc(Nc3cnccn3)nc2)ccn1 (stereo not given) | 7.38%
NC1CCN(C2CCN(c3ccc(-c4ccco4)cc3)CC2)CC1 | 1.03%
c1cncc(-c2noc(CCNc3ncnc4c3CCNCC4)n2)c1 | 3.38%
Cn1ccnc1C(=O)NCCS(=O)(=O)c1ccc(C(C)(C)C)cc1 | 3.62%
Cc1nc(CN2CCN(c3nc4c(s3)c(C)nn4C)CC2)cs1 | 15.6%
CCOc1cc(CNC(=O)NC2CC=CC2)ccc1OC(F)F | -42.4%
O=C1Nc2ccccc2CN(CC=Cc2ccccc2)C12CCNC2 (stereo not given) | 2.96%
O=C(CC1CCCC1)N1CCN2C[C@@H](CO)[C@H](c3ccccc3)[C@H]2C1 | -4.73%
Cc1nc2ccccc2nc1CN1CCCC1Cn1cncn1 (stereo not given) | -1.28%
COc1cc(NCC(=O)NC(C)(C#N)C(C)C)cc(OC)c1OC (stereo not given) | -7.33%
CN1CCN(S(=O)(=O)NCC2COc3ccccc3C2)CC1 (stereo not given) | -3.33%
Cn1nc(C2CCCN(Cc3cccs3)C2)c2nccnc21 (stereo not given) | 4.2%
COc1ccc(-n2cnnc2SCCC#N)cn1 | 22.2%
N#Cc1ccc(N2CCCN(CC(=O)N3CCOCC3)CC2)cc1 | 6.62%
COC(=O)[C@@H]1Cc2ncn(C)c2CN1S(=O)(=O)c1ccc(C)cc1 | 2.08%
CCn1ncc(Br)c1CN(C)S(=O)(=O)c1ccc(C)cc1 | 14.5%
CC(Nc1ncnc2c1NC(=O)CN2)c1ccccn1 (stereo not given) | 7.66%

Structure (SMILES) | cytotoxicity at 10 µM
CCN1CC2(CCN(C(=O)C(C)Oc3ccc(F)cc3Cl)CC2)CC1=O (stereo not given) | -2.98%
O=C(Cc1ccco1)N1C[C@H]2CCC[C@@]2(COc2cccnc2)C1 | -109%
c1cc(CCNc2ncc(-c3cnccn3)c(C3CC3)n2)ccn1 | 13.5%
Cc1cnc(N2CC[C@@]3(O)CCCC[C@H]3C2)nc1-c1ccnn1C | 0.276%
Cc1ccc(CC(=O)N2C[C@@H](CN(C)C)[C@@H](CO)C2)cc1C | -14%
c1ccc2c(CC3CN(Cc4nccs4)CCO3)cccc2c1 (stereo not given) | 1.31%
O=C1COc2cc(C(=O)NCc3ccc(Cl)s3)ccc2N1 | 1.55%
O=C(NC[C@H]1OC[C@@H]2CCN(c3ncccn3)C[C@@H]21)c1ccnnc1 | 7.37%
O=C(c1ncc(F)cc1F)N1CCC(c2ncc[nH]2)CC1 | -3.73%
CCSc1ccc(NC(=O)N2CCCC2c2ccncc2)cn1 (stereo not given) | -8.88%
O=S(=O)(c1cccc(Cl)c1)N1C[C@@H]2CCN[C@@H]2C1 | -0.331%
NCc1cn(-c2ccccc2C(=O)NCc2ccccc2)cn1 | 3.32%
CN(CCCOc1ccccc1Cl)C(=O)CN1C[C@H]2CC[C@@H](CC1=O)N2 | -11.9%
Cc1n[nH]c(C)c1CCN(C)C(=O)C(c1cccnc1)N1CCOCC1 (stereo not given) | -0.593%
Cc1cc2[nH]c(=O)c(=O)[nH]c2cc1S(=O)(=O)NC1CCCCC1 | -8.41%
Cc1cc(C(=O)Nc2ccc(N3CCCC3)cn2)ccc1-n1cncn1 | 19.8%
Cc1sc2nc(CCN)nc(N3CC(N4CCCCC4)C3)c2c1C | -21.9%
COc1c(C(=O)NCC(C)Sc2ccccc2)c(C)nn1C (stereo not given) | 12.1%
CC(=O)N1CC[C@H]2[C@H](C[C@@H](Cn3cncn3)N2c2nccs2)C1 | -140%
c1ncn(CC2CN(Cc3csc(C4CCCC4)n3)CCO2)n1 (stereo not given) | -8.55%
Cc1ccc(CN2CCc3onc(C(=O)N4CCCC4)c3C2)o1 | 6.28%
CCOc1ccc2nc(NC(=O)c3c(C(=O)O)cnn3C)sc2c1 | 6.47%

Structure (SMILES) | cytotoxicity at 10 µM
COc1ccc(-c2nc(CNC(C)Cn3cccn3)cs2)cc1 (stereo not given) | 4.27%
CN(Cc1cccnc1)[C@@H]1CN(c2ccccn2)[C@@H]2CCCO[C@H]12 | 2.78%
Cn1ccnc1-c1ccc(NCc2cn3c(n2)SCC3)nn1 | -0.641%
Cc1nn(C)c(C)c1C(C(=O)O)N1CC=C(c2ccccc2)CC1 (stereo not given) | -2.11%
CCOCCC(=O)N(CCC#N)c1ccc(C)c(C)c1 | 4.06%
COc1cccc(C=CCCN2CCN(S(C)(=O)=O)CC2)c1 | -1.62%
COCCN(Cc1ccccn1)C(=O)c1ccc(=O)n(C)c1 | -16.8%
CCn1cc2c(n1)C(COC)CN(C(=O)c1ccccn1)C2 (stereo not given) | 2.61%
Cn1cc(CNc2nc3cc(Cl)ccc3n2C)cn1 | 16.8%
c1ccc2cc(OCCN3CCn4c(nnc4C4CC4)C3)ccc2c1 | 5.49%
CC(=O)c1cccc(NC(=O)COc2c(C)n(C)ccc2=O)c1 | 2.45%
CS(=O)(=O)N1CCOCC2(CCN(C(=O)c3ccncc3)CC2)C1 | 2.78%
CC(C)(C)NCc1ccc(OCc2ccc3c(c2)OCCO3)cc1 | 1.99%
O=C(CC1CCCO1)NCCc1ccc(Br)cc1F (stereo not given) | -7.78%
CCCc1n[nH]c(C2CN(C(=O)C3=COCCC3)CCO2)n1 (stereo not given) | -5.04%
Cc1cnn(CCNCc2c(C)nn(C)c2Cl)c1 | -15.3%
CC(c1ccccc1Cl)N(C(=O)CSCC(N)=O)C1CC1 (stereo not given) | -36.3%
CCOCC1CN(c2ncc(F)cn2)Cc2cn(CC)nc21 (stereo not given) | 8.31%
CN1CCC(c2nnc3ccc(C(=O)NC4CCCC4)cn23)C1 (stereo not given) | -1.37%
Cc1cc(CN2CCN(C(=O)NCCCc3cn[nH]c3C)CC2)on1 | -13.2%
N#CCCN(CC1CCOC1)S(=O)(=O)c1cccc(Cl)c1 (stereo not given) | 3.81%
Nc1nc2c(c(NCc3nccs3)n1)CCN(CC1CCCC1)CC2 | 4.36%

Structure (SMILES) | cytotoxicity at 10 µM
COCCC(=O)N1CCCC(CCC(=O)Nc2ccc(Cl)cc2)C1 (stereo not given) | 6.48%
CCN(Cc1ccc(C(C)=O)cc1)CC1CCOCC1 | -2.69%
CC(=O)N[C@H](C)c1c(-c2ccc(Cl)cc2)noc1C(=O)O | 3.29%
COCCNC(=O)c1cc(COc2cncc(Cl)c2)on1 | 0.141%
CCCC(NC(=O)c1ccc(OC)cc1C)c1nnn[nH]1 (stereo not given) | 2.06%
COc1ccc(OC)c(C(O)CN2CCN(c3cccc(C)c3)CC2)c1 (stereo not given) | 6.69%
Cc1nn(-c2ccc(C(=O)O)cc2)c2c1C(C(C)C)SCC(=O)N2 (stereo not given) | -3.58%
CCc1noc(C(C)N2CCN(CC(=O)N3CCOCC3)CC2)n1 (stereo not given) | 6.01%
COc1ncccc1NC(=O)N(Cc1ccccn1)C1CC1 | 9.11%
COc1ccc(COCC(O)CNC(=O)c2ccc(C#N)cc2)cc1 (stereo not given) | 0.561%
CC(C)c1noc(CS(=O)(=O)CC(=O)NCc2ccccc2)n1 | -10.5%
COc1ccccc1N1CCC(CNS(=O)(=O)c2c(C)nn(C)c2C)C1 (stereo not given) | -21.8%
C=C(C)CN1CCCC1c1nc(Cc2ccc(F)cc2)no1 (stereo not given) | -4.9%
CCN(C)Cc1cccc(CNC(=O)CSCc2ccccn2)c1 | 1.61%
Cc1cc(CN2CC[C@H]3C[C@H](C(=O)Nc4cccnc4C)O[C@@H]3C2)no1 | -67%
CC(C)N1CCC(CC(=O)NC(C(=O)O)c2cc(F)ccc2F)CC1 (stereo not given) | 1.18%
Cc1nc(-c2cc(Cl)cc3c2OC(CN)C3)c[nH]1 (stereo not given) | -1.11%
CNC(=O)CCNC(=O)c1cc(C)n(-c2cccc(OC)c2)c1C | -10.2%
CC(c1nccs1)N(C)C(=O)c1cc(CN(C)Cc2ccccc2)on1 (stereo not given) | 12.2%
CCc1nnc(NCc2cccc(OC)c2OC)o1 | 6.79%
CCc1ccc(CN(C)Cc2nc(-c3cnccn3)no2)nc1 | 3.57%
c1cc(-c2nnc(C3CCCN(CC4CCCCC4)C3)o2)ccn1 (stereo not given) | -12.1%
